Data published in ChEMBL document CHEMBL2176901, “Pyrrolo[3,4-h]quinolinones a new class of photochemotherapeutic agents” (Bioorg Med Chem, 2011).
Activity calls are given as the source filed them. The rule behind the calls is not given here.

Key:
Nucleic Acid [1] = test: Induction of photo-induced DNA damage in Escherichia coli pBR322 DNA at drug:DNA ratio of 1:3 by agarose gel electrophoresis in presence of nitrogen flux; type: nucleic-acid assay
Summary of the method: (§1)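 Supercoiled pBR322 (100 ng) in 10 mM phosphate buffer pH 7.2 irradiated with UV-A (3.75 J/cm²) at [DNA]/[drug] 1/3, with additives, under nitrogen or in deuterated buffer as stated. Aliquots then incubated at 37 °C with Fpg or Endo III. Run on 1% agarose in TAE, 80 V for 2 h, stained with ethidium bromide; Form I/II fractions from band densitometry.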

Jurkat [2] = test: Phototoxicity in 3.75 J/cm'2 UV-A irradiated human Jurkat cells after 72 hrs by MTT assay; type: functional, cell-based; conditions: light or radiation study
Summary of the method: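 Jurkat cells (8 × 10³/well) in RPMI-1640 with 10% FBS, held 18 h at 37 °C, 5% CO2. Compound stock in DMSO was diluted in HBSS pH 7.2 and added for 30 min at 37 °C. Cells were UV-A irradiated (lamp mainly 365 nm, 4.0 mW/cm²), then returned to medium for 72 h. MTT readout. IC50 is the mean ± SEM of three experiences.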

Jurkat [3] = test: Induction of apoptosis in UV-A irradiated human Jurkat cells assessed as increase in number of damaged lysosomes after 6 to 24 hrs by acridine orange- based flow cytometry; type: functional, cell-based
Summary of the method: (§2)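 Lysosomal stability in Jurkat cells 6, 12 and 24 h after UV-A (2.5 J/cm²) with compound. Cells resuspended in RPMI-1640 with 1 µM acridine orange; flow cytometry, excitation 488 nm, emission in FL3. Mean ± SEM of three experiments.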

LoVo = test: Phototoxicity in 3.75 J/cm'2 UV-A irradiated human LoVo cells after 72 hrs by MTT assay; type: functional, cell-based; conditions: light or radiation study
Summary of the method: (§3)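 Seeded at 5 × 10³ cells/well with 10% FBS: MCF-7 and NCTC-2544 in DMEM, LoVo in Ham's F12. Pre-incubated 18 h at 37 °C, 5% CO2. Compound (DMSO stock diluted in HBSS pH 7.2) was applied for 30 min at 37 °C, then UV-A irradiation (mainly 365 nm, 4.0 mW/cm²). Medium was restored for 72 h before MTT. IC50 is the mean ± SEM of three experiences.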

[4] = Phototoxicity in 2.5 J/cm'2 UV-A irradiated human NCTC-2544 cells after 72 hrs by MTT assay; type: functional, cell-based; conditions: NCTC-2544, light or radiation study
Summary of the method: (§4)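 HL-60 and Jurkat (8×10³/well, RPMI-1640) and MCF-7, LoVo, NCTC-2544 (5×10³/well; DMEM or Ham's F12) preincubated 18 h at 37 °C, 5% CO₂. Compound in DMSO diluted in HBSS pH 7.2, 30 min at 37 °C, then UV-A at 2.5 or 3.75 J/cm². Medium replaced, 72 h incubation, MTT read-out. IC50 as mean ± SEM of three experiments.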

MCF7 [5] = test: Phototoxicity in 3.75 J/cm'2 UV-A irradiated human MCF7 cells after 72 hrs by MTT assay; type: functional, cell-based; conditions: MCF7, light or radiation study; summary of the method: as §3
MCF7 [6] = test: Phototoxicity in 2.5 J/cm'2 UV-A irradiated human MCF7 cells assessed as cell viability after 72 hrs by MTT assay in presence of radical scavenger DABCO; type: functional, cell-based
Summary of the method: (§5)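 MCF-7 cells given compound plus scavenger in HBSS, 30 min at 37 °C, then UV-A (2.5 J/cm², 365 nm lamp). Medium replaced; viability by MTT after 72 h. Means ± SEM of at least three independent experiments.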

[7] = Photodegradation of the compound in DMSO assessed as formation of photoproducts at 20 uM at 1.3 to 14.1 J/cm'2 UV-A irradiation; type: physicochemical
Summary of the method: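 Compound solutions at 20 μM in DMSO exposed to increasing UV-A doses (HPW 125 lamps, mainly 365 nm, 4.0 mW cm⁻²). Absorption spectra recorded after each dose; isosbestic points noted.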

Nucleic Acid [8] = test: Induction of photo-induced Escherichia coli pBR322 DNA damage at drug:DNA ratio of 3:1 by agarose gel electrophoresis in presence of endonuclease III
MCF7 [9] = test: Phototoxicity in 2.5 J/cm'2 UV-A irradiated human MCF7 cells assessed as cell viability after 72 hrs by MTT assay in presence of radical scavenger mannitol; type: functional, cell-based; summary of the method: as §5
Nucleic Acid [10] = test: Induction of photo-induced supercoiled Escherichia coli pBR322 DNA at drug:DNA ratio of 1:3 by agarose gel electrophoresis in presence of glutathione; type: nucleic-acid assay; summary of the method: as §1
Jurkat [11] = test: Cell cycle arrest in UV-A irradiated human Jurkat cells assessed as accumulation at G1 phase at 10 uM after 24 hrs by propidium iodide based flow cytometry (reference value: 64.4 %); type: functional
Summary of the method: (§6)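 Exponentially growing Jurkat cells (5×10^5) irradiated with UV-A (365 nm lamp, 2.5 J/cm²) in presence of compound. After 24 h: fixed in ice-cold 70% ethanol, lysed with RNAse A, stained with PI (10 µg/ml), analysed by flow cytometry. Phases calculated on living cells; subG1 is hypodiploid DNA peak.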

Jurkat [12] = test: Cell cycle arrest in UV-A irradiated human Jurkat cells assessed as accumulation at S phase at 10 uM after 24 hrs by propidium iodide based flow cytometry (reference value: 25.3 %); type: functional; summary of the method: as §6
MCF7 [13] = test: Phototoxicity in 2.5 J/cm'2 UV-A irradiated human MCF7 cells after 72 hrs by MTT assay; type: functional, cell-based; conditions: MCF7, light or radiation study; summary of the method: as §4
[14] = Drug uptake in mitochondria of human NCTC-2544 cells at 10 uM after 2 hrs by fluorescence microphotography; type: ADME; conditions: nctc-2544, 2 h
Summary of the method: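 NCTC-2544 cells attached in Petri dishes, given compound at 10 μM for 2 h, washed with HBSS. Then 30 min with Rhodamine 123 (mitochondria), LysoTracker RED, CellMask Orange (plasma membrane) or ER-Tracker. Blue compound fluorescence overlaid on probe images by video-confocal microscopy.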

Jurkat [15] = test: Cell cycle arrest in UV-A irradiated human Jurkat cells assessed as accumulation at Sub G1 phase at 10 uM after 24 hrs by propidium iodide based flow cytometry (reference value: 0.1 %); type: functional; summary of the method: as §6
MCF7 [16] = test: Phototoxicity in 2.5 J/cm'2 UV-A irradiated human MCF7 cells assessed as cell viability after 72 hrs by MTT assay in presence of radical scavenger DMTU; type: functional, cell-based; summary of the method: as §5
Jurkat [17] = test: Cell cycle arrest in UV-A irradiated human Jurkat cells assessed as accumulation at G1 phase at 5 uM after 24 hrs by propidium iodide based flow cytometry (reference value: 64.4 %); type: functional; summary of the method: as §6
Jurkat [18] = test: Induction of apoptosis in UV-A irradiated human Jurkat cells assessed as increase in number of damaged lysosomes at 5 to 10 uM by acridine orange-based flow cytometry; type: functional, cell-based; summary of the method: as §2
Jurkat [19] = test: Induction of apoptosis in 3.75 J/cm'2 UV-A irradiated human Jurkat cells assessed as viable cells at 5 uM after 24 hrs by Annexin-V-FITC and propidium iodide based flow cytometry (reference value: 91 %); type: functional; conditions: light or radiation study, read-out: Activity
Jurkat [20] = test: Induction of apoptosis in 3.75 J/cm'2 UV-A irradiated human Jurkat cells assessed as early apoptotic cells at 10 uM after 24 hrs by Annexin-V-FITC and propidium iodide based flow cytometry (reference value: 1.9 %); type: functional

CCOC(=O)c1c2c(c(C)n1C)-c1c(cc(S(=O)(=O)c3ccccc3)c(=O)n1C)CC2
Activity (Nucleic Acid [1]): inactive | IC50 (Jurkat [2]): 800 nM | Activity (Jurkat [3]): Active | IC50 (LoVo): 400 nM | IC50 [4]: 2400 nM | IC50 (MCF7 [5]): 1300 nM | Activity (MCF7 [6]): inactive | Stability [7]: Unstable | Activity (Nucleic Acid [8]): Active | Activity (MCF7 [9]): inactive | Activity (Nucleic Acid [10]): inactive | Activity (Jurkat [11]): 39.1% | Activity (Jurkat [12]): 55.6% | IC50 (MCF7 [13]): 1700 nM | Drug uptake [14]: Active | Activity (Jurkat [15]): 43% | Activity (MCF7 [16]): inactive | Activity (Jurkat [17]): 48.9% | Activity (Jurkat [18]): Active | viability at 5 µM (Jurkat [19]): 70.1% | Activity (Jurkat [20]): 23.9%
